Unmarked numbers belong to inactive results. Results filed as inconclusive are left out. Calls of active or inactive are those of the source.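 Rule for the calls, unless noted: active = viability increase at or above a cutoff of the median across tested compounds plus 3 SD (cut at about 8.5% in these data, passing the limit was not always enough); inconclusive = some gains above the cutoff, reason not given; inactive = the rest.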
Columns and labels:
[1] = S. cerevisiae growth inhibition in permissive medium (OD615), pilot counter-assay for S. cerevisiae lifespan shortening project, permissive growth control (AID 705;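 active = growth inhibition above 25% in both replicates, a cutoff set 3 SD above the mean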); conditions: OD615, 24 h, at 10 µM, active compounds read high
Procedure, shortened: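 Timing: 24 h exposure, 30 °C / Material: Saccharomyces cerevisiae strain carrying genetically modified DeaD replicative-lifespan system / Signal: OD at 615 nm / Compound: 10 µM single dose, 0.25% DMSO / Medium: SC raffinose/galactose permissive medium / Evaluation: reduction in yeast growth (OD615)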

[2] = S. cerevisiae growth inhibition in restrictive medium, OD615, pilot screen, restrictive growth control, yeast lifespan reduction project (AID 706;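 active = growth inhibition above a set limit, 3 SD over mean compound inhibition, in both replicates, cut at about 43% in these data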;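 note: modified DeaD lifespan yeast strain shifted to restrictive glucose medium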); conditions: OD615, 48 h, at 10 µM, active compounds read high
Procedure, shortened: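 System: Engineered S. cerevisiae DeaD strain | Detection: OD615 | Buffer or medium: CSMM-D glucose medium | Doses: 10 µM compound, 0.25% DMSO | Timing: 4 h pre-growth plus 48 h compound exposure, 30 °C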

[3] = doxorubicin toxicity protection in MRP-1 cells – H69AR cells, CellTiter-Glo, duplicate, MRP-1 activator project, pilot screen (AID 807); conditions: H69AR viability with doxorubicin, CellTiter-Glo luminescence; at 10 µM; active compounds read high;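 note: compound pretreatment 18-22 h then 72 h combined with doxorubicin; 0% = doxorubicin alone and 100% = vehicle without doxorubicin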
[4] = viability of HCT116 without oncogenic beta-catenin – human colon tumor cells, pilot screen (AID 823;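 active = cell viability at or below a set limit in both duplicate runs, the limit being the all-compound median minus 4 SD, cut at about 23% in these data, passing the limit was not always enough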;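 note: 0% = wells killed by 20 µM Hyamine and 100% = untreated DMSO cell wells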); conditions: HCT116 beta-catenin knockout viability, CellTiter-Glo, 60 h; at 10 µM; active compounds read low
[5] = viability of PTEN-null HCT116 cells – cell-based, HCT116 clonal line, CellTiter-Glo, pilot screen (AID 824;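 active = viability at or below 27.92% in each of two runs, the all-compound median minus 4 SD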;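 note: 0% = 20 µM Hyamine control and 100% = vehicle cell control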); conditions: HCT116 PTEN-deleted viability, 60 h, at 10 µM, active compounds read low
[6] = RAM pathway blockade in budding yeast – dse1pr::URA3 reporter, 5-FOA selection, pilot screen (AID 869;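 active = inhibition over a set limit, the all-compound mean plus 3 SD, in both replicate runs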;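 note: 0% = DMSO wells with no growth and 100% = 10 µM 1-NA-PP1 with full growth; RAM network block rescues cells from 5-FOA so hits raise OD615 growth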); conditions: S. cerevisiae dse1pr::URA3 5-FOA growth, OD615, 2 d; at 10 µM; active compounds read high; strain carries analog-sensitive mutant Cbk1 kinase
[7] = RAM signaling pathway blockade in yeast – S. cerevisiae, Pdr1DBD-CYC8 efflux-inhibited sensitized strain, primary screen (AID 1298;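 active = RAM network inhibition above 8.4% in each of two replicates, 3 SD over the compound average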;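 note: 0% = DMSO untreated cells without growth and 100% = 10 µM 1-NA-PP1 full growth; higher means more yeast growth rescued from 5-FOA killing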); conditions: S. cerevisiae cbk1-as DSE1-URA3 strain, 5-FOA growth OD615, 2 d; at 50 µM; active compounds read high

## COc1ccc(OC)c2sc(NC(=O)C(C)C)nc12
[1]
  growth inhibition: -15.2%
[2]
  growth inhibition: -18%
[3]
  viability increase: -1.14%
[4]
  viability: 105%
[5]
  viability: 92%
[6]
  inhibition: 1.31%
[7]
  RAM network inhibition: 9.63%

## COc1ccc(OC)c(CCNC(=O)Cn2sc3nc(C)cc(C)c3c2=O)c1
[1]
  growth inhibition: 18.3%
[2]
  growth inhibition: 70.4% (active)
[3]
  viability increase: -8.04%
[4]
  viability: 2.27% (active)
[5]
  viability: 4.4% (active)
[6]
  inhibition: 1.38%
[7]
  RAM network inhibition: 11.3%

## COc1ccc(-c2nnc(NC(=O)C(C)C)s2)c(OC)c1
[1]
  growth inhibition: -18.6%
[2]
  growth inhibition: -10.3%
[3]
  viability increase: -2.16%
[4]
  viability: 96%
[5]
  viability: 88.8%
[6]
  inhibition: 4.28%
[7]
  RAM network inhibition: 9.53%

## COc1ccc(Cc2nc(-c3ccc(-n4cccc4)cc3)no2)cc1OC
[1]
  growth inhibition: -2.5%
[2]
  growth inhibition: -10.8%
[3]
  viability increase: 2.61%
[4]
  viability: 28%
[5]
  viability: 54.7%
[6]
  inhibition: 4.33%
[7]
  RAM network inhibition: 9.02%

## N#Cc1nc(COc2ccccc2)oc1N1CCCCC1
[1]
  growth inhibition: -9.45%
[2]
  growth inhibition: 10.3%
[3]
  viability increase: 2.53%
[4]
  viability: 87.5%
[5]
  viability: 88.9%
[6]
  inhibition: 0.495%
[7]
  RAM network inhibition: -1.83%

## O=C(O)c1cc2nc(C3CC3)cc(C(F)(F)F)n2n1
[1]
  growth inhibition: -2.34%
[2]
  growth inhibition: -2.47%
[3]
  viability increase: 0.62%
[4]
  viability: 102%
[5]
  viability: 90.1%
[6]
  inhibition: 1.67%
[7]
  RAM network inhibition: -2.13%

## Cc1ccc(OCC(=O)O)c(-n2nc3ccccc3n2)c1
[1]
  growth inhibition: -10.3%
[2]
  growth inhibition: 0.43%
[3]
  viability increase: 0.43%
[4]
  viability: 89.9%
[5]
  viability: 102%
[6]
  inhibition: 2.7%
[7]
  RAM network inhibition: 2.69%

## C=CCSc1nnc(-c2cc(Br)ccc2N)c(=O)[nH]1
[1]
  growth inhibition: -14.6%
[2]
  growth inhibition: -18%
[3]
  viability increase: 0.99%
[4]
  viability: 102%
[5]
  viability: 96.5%
[6]
  inhibition: 0.7%
[7]
  RAM network inhibition: 2.42%

## CC(=O)N1CCC(N(CCN2CCOCC2)C(=O)Nc2ccc(Cl)c(Cl)c2)CC1
[1]
  growth inhibition: -8.97%
[2]
  growth inhibition: -0.8%
[3]
  viability increase: -1.49%
[4]
  viability: 97%
[5]
  viability: 95.6%
[6]
  inhibition: 2.5%
[7]
  RAM network inhibition: 1.45%

## Cn1c(C(=O)NC2CCCC2)cc2c(=O)n(C)c3ccccc3c21
[1]
  growth inhibition: -12.6%
[2]
  growth inhibition: 3.59%
[3]
  viability increase: -2.84%
[4]
  viability: 84.3%
[5]
  viability: 87.4%
[6]
  inhibition: 1.21%
[7]
  RAM network inhibition: 7.72%

## Cc1cc(C)c2c3c(c(-c4ccccc4)n2n1)c(=O)n(C)c(=O)n3C
[1]
  growth inhibition: -9.68%
[2]
  growth inhibition: -1.79%
[3]
  viability increase: -1.8%
[4]
  viability: 101%
[5]
  viability: 94%
[6]
  inhibition: 2.26%
[7]
  RAM network inhibition: 5.77%

## OCCOCCNc1ncnc2nc[nH]c12
[1]
  growth inhibition: -8.26%
[2]
  growth inhibition: -0.86%
[3]
  viability increase: -0.43%
[4]
  viability: 106%
[5]
  viability: 101%
[6]
  inhibition: 1.8%
[7]
  RAM network inhibition: -0.28%

## Cc1cccc(NC(=O)Cn2cnc3sc(C)c(S(=O)(=O)N4CCC(C)CC4)c3c2=O)n1
[1]
  growth inhibition: -9.9%
[2]
  growth inhibition: -17.3%
[3]
  viability increase: -1.12%
[4]
  viability: 95.2%
[5]
  viability: 99.1%
[6]
  inhibition: 2.16%
[7]
  RAM network inhibition: 9.71%

## CCOC(=O)Cn1c(CN2CC(C)OC(C)C2)nc2c1c(=O)n(C)c(=O)n2C (stereo unspecified)
[1]
  growth inhibition: 3.12%
[2]
  growth inhibition: 8.5%
[3]
  viability increase: 0.25%
[4]
  viability: 95.2%
[5]
  viability: 95%
[6]
  inhibition: -0.31%
[7]
  RAM network inhibition: -1.12%

## c1ccc(-c2cnn3nnnc3n2)cc1
[1]
  growth inhibition: 0.085%
[2]
  growth inhibition: -12.7%
[3]
  viability increase: -1.17%
[4]
  viability: 102%
[5]
  viability: 97.9%
[6]
  inhibition: 1.85%
[7]
  RAM network inhibition: 1.66%

## CC(C)Sc1nc2c(c(=O)n1C)SC(C)C2 (stereo unspecified)
[1]
  growth inhibition: -7.53%
[2]
  growth inhibition: 2.86%
[3]
  viability increase: -1.28%
[4]
  viability: 106%
[5]
  viability: 99.5%
[6]
  inhibition: 1.61%
[7]
  RAM network inhibition: 5.77%

## COc1cc(C2C(C(N)=O)=C(C)Nc3nc(CCCO)nn32)cc(OC)c1OC (stereo unspecified)
[1]
  growth inhibition: -3.16%
[2]
  growth inhibition: -9.14%
[3]
  viability increase: -0.36%
[4]
  viability: 101%
[5]
  viability: 95%
[6]
  inhibition: 0.785%
[7]
  RAM network inhibition: 0.15%

## O=C(Cc1cccs1)Nc1nnc(-c2ccncc2)s1
[1]
  growth inhibition: -0.91%
[2]
  growth inhibition: 3.21%
[3]
  viability increase: 2.53%
[4]
  viability: 108%
[5]
  viability: 98.8%
[6]
  inhibition: 0.38%
[7]
  RAM network inhibition: 0.83%
